Results reported in ChEMBL document CHEMBL5214982, “Identification and Biochemical Characterization of Pyrrolidinediones as Novel Inhibitors of the Bacterial Enzyme MurA” (J Med Chem, 2022).
Calls of active or inactive are those of the source. The rule behind the calls is not given here.

Tests used:
[1] = biological target: UDP-N-acetylglucosamine 1-carboxyvinyltransferase (Escherichia coli K-12) (UniProt P0A749); assay: Inhibition of wild type his tagged Escherichia coli K12 MurA at 20 uM using UDP-N-acetylglucosamine as substrate preincubated with substrate for 30 mins prior to compound addition for 15 mins followed by DTT and PEP addition and measured after 30 mins by malachite green based microplate reader analysis relative to control; conditions: time 45.0 min
Sequence of UDP-N-acetylglucosamine 1-carboxyvinyltransferase (Escherichia coli K-12) (P0A749 whole entry): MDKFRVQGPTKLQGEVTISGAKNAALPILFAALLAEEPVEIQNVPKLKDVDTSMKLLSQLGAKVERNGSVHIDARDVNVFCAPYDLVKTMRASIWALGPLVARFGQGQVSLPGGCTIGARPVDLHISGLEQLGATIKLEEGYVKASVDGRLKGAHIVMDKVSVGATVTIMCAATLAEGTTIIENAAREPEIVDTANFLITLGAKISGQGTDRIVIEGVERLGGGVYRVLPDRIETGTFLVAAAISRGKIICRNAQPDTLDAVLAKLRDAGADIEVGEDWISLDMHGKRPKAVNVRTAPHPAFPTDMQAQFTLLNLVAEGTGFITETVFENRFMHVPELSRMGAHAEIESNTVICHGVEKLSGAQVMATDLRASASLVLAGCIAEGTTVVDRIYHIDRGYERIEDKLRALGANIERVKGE

[2] = biological target: UDP-N-acetylglucosamine 1-carboxyvinyltransferase (Escherichia coli K-12, UniProt P0A749); assay: Inhibition of wild type his tagged Escherichia coli K12 MurA using UDP-N-acetylglucosamine as substrate […] for 15 mins followed by DTT and PEP addition and measured after 30 mins by malachite green based microplate reader analysis
Sequence of UDP-N-acetylglucosamine 1-carboxyvinyltransferase (P0A749 whole entry): as above

[3] = Stability in human plasma assessed as half life at by HPLC-MS analysis; format: ADME, cell-free
[4] = Stability in human plasma assessed as degradation at measured after 4 hrs by HPLC-MS analysis; format: ADME, cell-free; conditions: read-out: Drug degradation
[5] = Stability in human S9 fractions assessed as degradation at measured after 2 hrs by HPLC-MS analysis; format: ADME, subcellular, Liver, S9 fraction; conditions: read-out: Drug degradation
[6] = Stability in human S9 fractions assessed as half life at by HPLC-MS analysis; format: ADME, subcellular, Liver, S9 fraction
[7] = tested on: HepG2; assay: Cytotoxicity against human HepG2 cells at upto 100 uM incubated for 24 hrs by MTT assay; format: toxicity, cell-based; conditions: hepg2, 24 h
Outline: (§1)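 MRC-5 (20,000/well) or HepG2 (25,000/well) seeded, treated next day for 24 h with eight concentrations up to 100 μM (DMSO solutions). Viability by MTT: medium replaced with 0.5 mg/ml MTT in DMEM, cells lysed in DMSO, absorbance at 560 nm. Three independent experiments.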

[8] = tested on: MRC5; assay: Cytotoxicity against human MRC5 cells at upto 100 uM incubated for 24 hrs by MTT assay; format: toxicity, cell-based; conditions: mrc5, 24 h; outline: as §1
[9] = biological target: UDP-N-acetylglucosamine 1-carboxyvinyltransferase (Escherichia coli K-12) (UniProt P0A749); assay: Inhibition of wild type his tagged Escherichia coli K12 MurA at 0.2 uM using UDP-N-acetylglucosamine as substrate preincubated with substrate for 15 mins prior to compound addition for 15 mins followed by DTT and PEP addition by dilution assay
Outline: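 His-tagged WT MurA (30 μg) preincubated with 400 μM UNAG for 15 min, then with inhibitor (10 μM) for another 15 min. Mixture diluted 1:50 into master mix of 150 μM UNAG, 150 μM PEP, 2 mM DTT and 25 mM Tris-HCl pH 7.5 (final), giving 0.2 μM inhibitor; incubated 37°C 30 min. Malachite green/molybdate stop, A625 after 5 min, minus no-enzyme blank; three independent experiments.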

[10] = biological target: UDP-N-acetylglucosamine 1-carboxyvinyltransferase (Escherichia coli K-12) (UniProt P0A749); assay: Inhibition of wild type his tagged Escherichia coli K12 MurA at 2 uM using UDP-N-acetylglucosamine as substrate […] for 15 mins followed by DTT and PEP addition and measured after 30 mins by malachite green based microplate reader analysis relative to control; conditions: time 45.0 min
[11] = tested on: UDP-N-acetylglucosamine 1-carboxyvinyltransferase (Escherichia coli K-12), P0A749 [C115D]; assay: Inhibition of […] his tagged Escherichia coli K12 MurA C115D mutant at 2 uM using UDP-N-acetylglucosamine as substrate in presence of DTT and PEP by microplate reader analysis relative to control; conditions: time 45.0 min
Sequence of UDP-N-acetylglucosamine 1-carboxyvinyltransferase (Escherichia coli K-12), P0A749 [C115D] (P0A749 whole entry C115D): as the sequence (P0A749 whole entry) above, with C115D counted along it
Outline: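 His-tagged C115D MurA preincubated directly with compounds (no UNAG preincubation) 15 min rt; fosfomycin and test compound each 2 μM final, 2% DMSO. Master mix added: 150 μM UNAG, 150 μM PEP, 2 mM DTT, 25 mM Tris-HCl pH 7.5; 37 °C 30 min. Malachite green/molybdate stop, A625 after 5 min, no-enzyme background subtracted; three independent experiments.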

Compound | inhibition [1] [%] | IC50 [2] [µM] | other results
CCOC(=O)C1=C(O)C(=O)N(c2nc3c(Cl)cccc3s2)C1c1ccccc1 (centres undefined) | 18 |  | 
CC(C)(C)OC(=O)C1=C(O)C(=O)N(c2nc3ccc(Cl)cc3s2)C1c1ccccc1 (centres undefined) | 38 |  | 
CCOC(=O)C1=C(O)C(=O)N(c2nc3ccc(C(F)(F)F)cc3s2)C1c1ccc(-c2ccccc2)cc1 (centres undefined) | 70 | 6.1 | 
CCCCNc1ccc(C(=O)OCCN(C)C)cc1 [TETRACAINE] |  |  | t1/2 [3]: 20 min; metabolised at 4 h [4]: 100%
CCOC(=O)C1=C(O)C(=O)N(c2nc3ccc(C)cc3s2)C1c1cccs1 (centres undefined) | 14 |  | 
Cc1ccc2nc(N3C(=O)C(O)=C(C(=O)OCCO)C3c3ccc(-c4ccc(Cl)cc4)o3)sc2c1 (centres undefined) | 43 |  | 
C[C@]12CC[C@H]3[C@@H](CCC4=CC(=O)CC[C@@]43C)[C@@H]1CC[C@@H]2O [TESTOSTERONE] |  |  | metabolised at 2 h [5]: 89%; t1/2 [6]: 5.9 min
CCOC(=O)C1=C(O)C(=O)N(c2nc3ccc(C)cc3s2)C1c1ccc(-c2ccccc2)cc1 (centres undefined) | 76 | 8.5 | 
CCOC(=O)C1=C(O)C(=O)N(c2nc3ccc(C)cc3s2)C1c1ccc(-c2ccc(Cl)cc2)o1 (centres undefined) | 75 | 9.9 | 
CCOC(=O)C1=C(O)C(=O)N(c2nc3ccc(C)cc3s2)C1c1ccc(O)cc1 (centres undefined) | 23 |  | 
CCOC(=O)C1=C(O)C(=O)N(c2nc3ccc(C)cc3s2)C1c1cccc2ccccc12 (centres undefined) | 54 | 15 | 
CCOC(=O)C1=C(O)C(=O)N(c2nc3ccc(C)cc3s2)C1c1ccco1 (centres undefined) | 21 |  | 
CCOC(=O)C1=C(O)C(=O)N(c2nc3ccc(C)cc3s2)C1c1ccc(OC)c2ccccc12 (centres undefined) | 74 | 9.5 | 
CCOC(=O)C1=C(O)C(=O)N(Cc2ccc(Cl)cc2)C1c1ccc(-c2ccccc2)cc1 (centres undefined) | 40 |  | 
COC(=O)C1=C(O)C(=O)N(c2nc3ccc(C)cc3s2)C1c1ccc(-c2ccc(Cl)cc2)o1 (centres undefined) | 59 | 16 | 
Cc1cccc2sc(N3C(=O)C(O)=C(C(=O)OC(C)(C)C)C3c3ccccc3)nc12 (centres undefined) | 67 | 11 | 
CCOC(=O)C1=C(O)C(=O)N(c2nc3ccc(C)cc3s2)C1c1ccccc1 (centres undefined) | 26 |  | 
CCOC(=O)C1=C(O)C(=O)N(c2nc3ccc(C)cc3s2)C1c1ccc2ccccc2c1 (centres undefined) | 44 |  | 
CCOC(=O)C1=C(O)C(=O)N(c2ccc(-c3ccccc3)cc2)C1c1ccccc1 (centres undefined) | 19 |  | 
Cc1ccc2nc(N3C(=O)C(O)=C(C(=O)OC(C)(C)C)C3c3ccccc3)sc2c1 (centres undefined) | 38 |  | 
CCOC(=O)C1=C(O)C(=O)N(c2nc3ccc(Cl)cc3s2)C1c1ccccc1 (centres undefined) | 14 |  | 
CCOC(=O)C1=C(O)C(=O)N(c2nc3ccc(C)cc3s2)C1c1ccc(-c2ccc(C(F)(F)F)cc2Cl)o1 (centres undefined) | 94 | 4.8 | 
CCOC(=O)C1=C(O)C(=O)N(c2nc3ccc(C)cc3s2)C1c1ccccc1-c1ccccc1 (centres undefined) | 57 | 17 | 
CCOC(=O)C1=C(O)C(=O)N(c2nc3ccccc3s2)C1c1ccccc1 (centres undefined) | 0 |  | 

Compound | inhibition [1] [%] | IC50 [2] [µM] | other results
CCOC(=O)C1=C(O)C(=O)N(c2nc3ccc(Oc4ccccc4)cc3s2)C1c1ccccc1 (centres undefined) | 53 | 17 | 
CCOC(=O)C1=C(O)C(=O)N(c2nc3ccc(C)cc3s2)C1c1ccccc1-c1cccs1 (centres undefined) | 50 | 22 | 
CCOC(=O)C1=C(O)C(=O)N(c2ccc(Cl)cc2)C1c1ccc(Cl)cc1 (centres undefined) | 14 |  | 
CCOC(=O)C1=C(O)C(=O)N(c2nc3ccc(C)cc3s2)C1c1ccc(-c2ccc(Cl)nn2)cc1 (centres undefined) | 36 |  | 
CCOC(=O)C1=C(O)C(=O)N(c2nc3c(F)cc(F)cc3s2)C1c1ccc(-c2ccccc2)cc1 (centres undefined) | 76 | 7.5 | 
CCOC(=O)C1=C(O)C(=O)N(c2nc3ccc(C)cc3s2)C1c1ccc2cc(O)ccc2c1 (centres undefined) | 43 |  | 
CCOC(=O)C1=C(O)C(=O)N(c2ccccc2)C1c1ccc(-c2ccccc2)cc1 (centres undefined) | 13 |  | 
CCOC(=O)C1=C(O)C(=O)N(c2nc3ccc(C)cc3s2)C1c1cccnc1 (centres undefined) | 29 |  | 
CCOC(=O)C1=C(O)C(=O)N(c2nc3c(OC)cccc3s2)C1c1ccc(-c2ccccc2)cc1 (centres undefined) | 31 | 25 | 
CCOC(=O)C1=C(O)C(=O)N(c2nc3ccc(Cl)cc3s2)C1c1ccc(-c2ccccc2)cc1 (centres undefined) | 78 | 5.1 | Activity [7]: Non-Toxic; Activity [8]: Non-Toxic
CCOC(=O)C1=C(O)C(=O)N(c2nc3ccc(Cl)cc3s2)C1c1ccc(Cl)cc1 (centres undefined) | 34 |  | 
CCOC(=O)C1=C(O)C(=O)N(c2nc3ccc(C)cc3s2)C1c1nc2ccccc2s1 (centres undefined) | 12 |  | 
CCOC(=O)C1=C(O)C(=O)N(c2nc3c(ccc4ccccc43)s2)C1c1ccccc1 (centres undefined) | 36 |  | 
CCOC(=O)C1=C(O)C(=O)N(c2nc3ccc(C)cc3s2)C1c1ccc(-c2ccccc2)o1 (centres undefined) | 37 |  | 
CCOC(=O)C1=C(O)C(=O)N(c2nc3c(s2)CCCC3)C1c1ccccc1 (centres undefined) | 14 |  | 
CCOC(=O)C1=C(O)C(=O)N(c2nc3ccc(Br)cc3s2)C1c1ccc(-c2ccccc2)cc1 (centres undefined) | 52 | 21 | 
CCOC(=O)C1=C(O)C(=O)N(c2nc3ccc(C)cc3s2)C1c1cc(-c2ccccc2)cs1 (centres undefined) | 72 | 9.9 | 
CCOC(=O)C1=C(O)C(=O)N(c2nc3ccccc3s2)C1c1ccc(-c2ccccc2)cc1 (centres undefined) | 45 |  | 
CCOC(=O)C1=C(O)C(=O)N(c2nc3c(Cl)cccc3s2)C1c1ccc(-c2ccccc2)cc1 (centres undefined) | 73 | 7 | 
CCOC(=O)C1=C(O)C(=O)N(c2nc3cc(C)c(C)cc3s2)C1c1ccc(-c2ccccc2)cc1 (centres undefined) | 85 | 5.8 | 
C[C@@H]1O[C@@H]1P(=O)(O)O [FOSFOMYCIN] | 78 | 5.3 | inhibition [9]: Active; inhibition [10]: 31%; inhibition [11]: -4%
CCOC(=O)C1=C(O)C(=O)N(c2nc3c(C)cccc3s2)C1c1ccccc1 (centres undefined) | 0 |  | 
CCOC(=O)C1=C(O)C(=O)N(c2nc3ccc(OC)cc3s2)C1c1ccc(-c2ccccc2)cc1 (centres undefined) | 51 | 22 | 
